Test results published in ChEMBL document CHEMBL1122065, “Potential organ- or tumor-imaging agents. 22. Acyl-labeled cholesterol esters” (J Med Chem, 1982).

Experiments:
Conditions in all cases: in vivo
Rattus norvegicus [1] = test: Distribution (percent dose/g of tissue) of radioactivity 24 hr after intravenous administration of [125I]-labeled compound in rat adrenal cortex; format: ADME, organism-based
How it was run: (§1)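 Radioiodinated ester given IV to adult female Sprague–Dawley rats (200–300 g), 5–50 μCi per animal, 3–5 rats per compound. Rats killed by exsanguination under ether at 24 h. Organs blotted, large ones minced, weighed samples gamma-counted in well scintillation counter (84% efficiency). Value is % administered dose per g tissue, background-corrected; mean with SEM.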

Rattus norvegicus [2] = test: Distribution (percent dose/g of tissue) of radioactivity 24 hr after intravenous administration of [125I]-labeled compound in rat blood; format: ADME, organism-based; how it was run: as §1
Rattus norvegicus [3] = test: Distribution (percent dose/g of tissue) of radioactivity 24 hr after intravenous administration of [125I]-labeled compound in rat heart; format: ADME, organism-based; how it was run: as §1
Rattus norvegicus [4] = test: Distribution (percent dose/g of tissue) of radioactivity 24 hr after intravenous administration of [125I]-labeled compound in rat liver; format: ADME, organism-based; how it was run: as §1
Rattus norvegicus [5] = test: Distribution (percent dose/g of tissue) of radioactivity 24 hr after intravenous administration of [125I]-labeled compound in rat lung; format: ADME, organism-based; how it was run: as §1
Rattus norvegicus [6] = test: Distribution (percent dose/g of tissue) of radioactivity 24 hr after intravenous administration of [125I]-labeled compound in rat ovary; format: ADME, organism-based, Female gonad; how it was run: as §1
Rattus norvegicus [7] = test: Distribution (percent dose/g of tissue) of radioactivity 24 hr after intravenous administration of [125I]-labeled compound in rat plasma; format: ADME, organism-based; how it was run: as §1
Rattus norvegicus [8] = test: Distribution (percent dose/g of tissue) of radioactivity 24 hr after intravenous administration of [125I]-labeled compound to rat spleen; format: ADME, organism-based; how it was run: as §1
Rattus norvegicus [9] = test: Distribution (percent dose/g of tissue) of radioactivity 24 hr after intravenous administration of [125I]-labeled compound to rat thyroid; format: ADME, organism-based, Thyroid gland; how it was run: as §1
Rattus norvegicus [10] = test: Distribution (percent dose/g of tissue) of radioactivity 24 hr after intravenous administration of [125I]-labeled compound in rat thyroid; format: ADME, organism-based, Thyroid gland; how it was run: as §1
Rattus norvegicus [11] = test: Distribution (percent dose/g of tissue) of radioactivity 24 hr after intravenous administration of [125I]-labeled compound to rat blood; format: ADME, organism-based; how it was run: as §1
Rattus norvegicus [12] = test: Distribution (percent dose/g of tissue) of radioactivity 24 hr after intravenous administration of [125I]-labeled compound in rat spleen; format: ADME, organism-based; how it was run: as §1

Row | SMILES | Activity (Rattus norvegicus [1]) | Activity (Rattus norvegicus [2]) | Activity (Rattus norvegicus [3]) | Activity (Rattus norvegicus [4]) | Activity (Rattus norvegicus [5]) | Activity (Rattus norvegicus [6]) | Activity (Rattus norvegicus [7]) | Activity (Rattus norvegicus [8]) | Activity (Rattus norvegicus [9]) | Activity (Rattus norvegicus [10]) | Activity (Rattus norvegicus [11]) | Activity (Rattus norvegicus [12])
1 | CC(C)CCCC(C)C1CCC2C3CC=C4CC(OC(=O)c5cccc(I)c5)CCC4(C)C3CCC12C (centres undefined) | 12.76 % dose (g of tissue)-1 | – | 0.16 % dose (g of tissue)-1 | 5.03 % dose (g of tissue)-1 | 0.46 % dose (g of tissue)-1 | 15.7 % dose (g of tissue)-1 | 0.55 % dose (g of tissue)-1 | – | – | 7.3 % dose (g of tissue)-1 | 0.3 % dose (g of tissue)-1 | 1.86 % dose (g of tissue)-1
2 | CC(C)CCCC(C)C1CCC2C3CC=C4CC(OC(=O)CCc5ccc(I)cc5)CCC4(C)C3CCC12C (centres undefined) | 3.56 % dose (g of tissue)-1 | 0.13 % dose (g of tissue)-1 | 0.08 % dose (g of tissue)-1 | 0.42 % dose (g of tissue)-1 | 0.5 % dose (g of tissue)-1 | 1.35 % dose (g of tissue)-1 | 0.16 % dose (g of tissue)-1 | – | – | 67.52 % dose (g of tissue)-1 | – | 0.51 % dose (g of tissue)-1
3 | CC(C)CCCC(C)C1CCC2C3CC=C4CC(OC(=O)c5ccccc5I)CCC4(C)C3CCC12C (centres undefined) | 14.67 % dose (g of tissue)-1 | 0.44 % dose (g of tissue)-1 | 0.21 % dose (g of tissue)-1 | 5.18 % dose (g of tissue)-1 | 0.94 % dose (g of tissue)-1 | 13.68 % dose (g of tissue)-1 | 0.8 % dose (g of tissue)-1 | – | – | 1.96 % dose (g of tissue)-1 | – | 1.89 % dose (g of tissue)-1
4 | CC(C)CCCC(C)C1CCC2C3CC=C4CC(OC(=O)Cc5ccccc5I)CCC4(C)C3CCC12C (centres undefined) | 9.19 % dose (g of tissue)-1 | 0.21 % dose (g of tissue)-1 | 0.15 % dose (g of tissue)-1 | 3.99 % dose (g of tissue)-1 | 0.43 % dose (g of tissue)-1 | 5.97 % dose (g of tissue)-1 | 0.29 % dose (g of tissue)-1 | – | – | 46.31 % dose (g of tissue)-1 | – | 1.31 % dose (g of tissue)-1
5 | CC(C)CCCC(C)C1CCC2C3CC=C4CC(OC(=O)CCCc5ccc(I)cc5)CCC4(C)C3CCC12C (centres undefined) | 1.94 % dose (g of tissue)-1 | 0.87 % dose (g of tissue)-1 | 0.25 % dose (g of tissue)-1 | 0.36 % dose (g of tissue)-1 | 0.4 % dose (g of tissue)-1 | 3.23 % dose (g of tissue)-1 | 1.51 % dose (g of tissue)-1 | – | – | 30.09 % dose (g of tissue)-1 | – | 0.16 % dose (g of tissue)-1

Next, values leading:

Row | Activity (Rattus norvegicus [1]) | Activity (Rattus norvegicus [2]) | Activity (Rattus norvegicus [3]) | Activity (Rattus norvegicus [4]) | Activity (Rattus norvegicus [5]) | Activity (Rattus norvegicus [6]) | Activity (Rattus norvegicus [7]) | Activity (Rattus norvegicus [8]) | Activity (Rattus norvegicus [9]) | Activity (Rattus norvegicus [10]) | Activity (Rattus norvegicus [11]) | Activity (Rattus norvegicus [12]) | SMILES
6 | 7.48 % dose (g of tissue)-1 | 0.54 % dose (g of tissue)-1 | 0.2 % dose (g of tissue)-1 | 4.8 % dose (g of tissue)-1 | 0.97 % dose (g of tissue)-1 | 12.53 % dose (g of tissue)-1 | 1.01 % dose (g of tissue)-1 | 2.98 % dose (g of tissue)-1 | 6.06 % dose (g of tissue)-1 | – | – | – | CC(C)CCCC(C)C1CCC2C3CC=C4CC(OC(=O)c5cc(I)c(I)c(I)c5)CCC4(C)C3CCC12C (centres undefined)
7 | 3.29 % dose (g of tissue)-1 | 1.02 % dose (g of tissue)-1 | 0.33 % dose (g of tissue)-1 | 1.25 % dose (g of tissue)-1 | 0.65 % dose (g of tissue)-1 | 2.32 % dose (g of tissue)-1 | 1.88 % dose (g of tissue)-1 | – | – | 27.09 % dose (g of tissue)-1 | – | 0.5 % dose (g of tissue)-1 | CC(C)CCCC(C)C1CCC2C3CC=C4CC(OC(=O)Cc5ccc(I)cc5)CCC4(C)C3CCC12C (centres undefined)
8 | 3.4 % dose (g of tissue)-1 | 0.14 % dose (g of tissue)-1 | 0.11 % dose (g of tissue)-1 | 2.11 % dose (g of tissue)-1 | 0.27 % dose (g of tissue)-1 | 5.05 % dose (g of tissue)-1 | 0.24 % dose (g of tissue)-1 | – | – | 32.62 % dose (g of tissue)-1 | – | 0.77 % dose (g of tissue)-1 | CC(C)CCCC(C)C1CCC2C3CC=C4CC(OC(=O)Cc5cccc(I)c5)CCC4(C)C3CCC12C (centres undefined)
9 | 3.86 % dose (g of tissue)-1 | – | 0.11 % dose (g of tissue)-1 | 3.28 % dose (g of tissue)-1 | 0.94 % dose (g of tissue)-1 | 6.21 % dose (g of tissue)-1 | 0.36 % dose (g of tissue)-1 | – | – | 6.92 % dose (g of tissue)-1 | 0.2 % dose (g of tissue)-1 | 1.49 % dose (g of tissue)-1 | CC(C)CCCC(C)C1CCC2C3CC=C4CC(OC(=O)c5ccc(I)cc5)CCC4(C)C3CCC12C (centres undefined)
10 | 9.03 % dose (g of tissue)-1 | 0.57 % dose (g of tissue)-1 | – | 5.11 % dose (g of tissue)-1 | 0.7 % dose (g of tissue)-1 | 16.19 % dose (g of tissue)-1 | 1.02 % dose (g of tissue)-1 | 1.68 % dose (g of tissue)-1 | 2.63 % dose (g of tissue)-1 | – | – | – | CC(C)CCCC(C)C1CCC2C3CC=C4CC(OC(=O)c5cc(I)cc(I)c5I)CCC4(C)C3CCC12C (centres undefined)
